The target in assay [1] is T1, C-X-C chemokine receptor type 3 (Homo sapiens) (UniProt P49682).
T1 sequence (whole entry): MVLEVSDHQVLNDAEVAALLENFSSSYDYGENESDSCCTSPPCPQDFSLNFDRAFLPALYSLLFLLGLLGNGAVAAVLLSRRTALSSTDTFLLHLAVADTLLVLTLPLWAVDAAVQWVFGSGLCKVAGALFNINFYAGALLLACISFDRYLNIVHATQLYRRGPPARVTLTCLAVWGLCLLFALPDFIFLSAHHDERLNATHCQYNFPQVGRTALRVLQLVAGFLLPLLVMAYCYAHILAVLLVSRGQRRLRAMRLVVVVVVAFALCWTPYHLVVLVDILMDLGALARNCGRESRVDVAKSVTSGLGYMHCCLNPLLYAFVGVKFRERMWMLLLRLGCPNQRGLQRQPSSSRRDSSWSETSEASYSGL
Kind of assay: Positive allosteric modulation of PK1-tagged CXCR3 (unknown origin) expressed in HEK293T cells co-expressing beta-arrestin/beta-Gal enzyme chimera assessed as increase in CXCL11-induced beta-arrestin recruitment at 10 uM after 4 hrs by chemiluminescence based beta-galactosidase reporter gene assay. Format: functional, cell-based. The essentials:
(§1)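 PathHunter β-arrestin 2 recruitment at CXCR3 by β-gal fragment complementation, chemiluminescent read-out, compounds at 10 µM. Inhibition mode is scaled between CXCL11 50 nM (100%) and (±)-NBI-74330 10 µM (full inhibition). Agonism tested without chemokine. Mean ± S.E.M., three experiments in triplicate.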
In general terms: Recruitment of arrestin is a read-out of receptor activation apart from second messengers.

Assay [2] deals with T2, C-X-C chemokine receptor type 4 (Homo sapiens, UniProt P61073). The assay can be described thus: Negative allosteric modulation of CXCR4 in human CD4+ T cells assessed as inhibition of CXCL12-induced migration at 150 uM preincubated for 1 hr followed by CXCL12 addition measured after 3 hrs by flow cytometry based transwell assay relative to control. Format: functional, cell-based. The essentials:
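Isolated human CD4+ T cells, CXCR4 expression checked by flow cytometry, pre-treated with compound at 150 µM, then transwell migration toward CXCL12. Migrated cells in the lower chamber counted by flow cytometry over 60 s. Mean ± SD of four independent experiments; unpaired t test.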

Assay [3] has as its target T2, C-X-C chemokine receptor type 4. Kind of assay: Negative allosteric modulation of CXCR4 (unknown origin) expressed in HEK293T cells assessed as inhibition of CXCL12-induced reduction in forskolin-mediated cAMP accumulation at 10 uM after 20 mins by BRET assay relative to control. Format: functional, cell-based. The essentials:
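CXCR4 antagonism in BRET cAMP assay, compounds at 10 µM. NetBRET expressed as percent, scaled between CXCL12 20 nM (100%) and IT1t 10 µM (0%). Mean ± S.E.M. of three experiments in triplicate.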
A general note: Cyclic AMP is a second messenger, typically raised through Gs and lowered through Gi signalling.

For assay [4] the target is unchanged. Kind of assay: Negative allosteric modulation of CXCR4 (unknown origin) expressed in HEK293T cells assessed as inhibition of CXCL12-induced reduction in forskolin-mediated cAMP accumulation after 20 mins by BRET assay. It counts as functional, cell-based. Summed up: (§2)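 Dose-response in CXCR4 BRET cAMP assay with CXCL12 at 20 nM, IT1t as reference. Analysis uses ternary complex allosteric model; where signal-to-noise was poor, nonlinear regression with Hill slope fixed at 1 gave approximate pEC50. Three experiments in triplicate.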

The target in assay [5] is T1, C-X-C chemokine receptor type 3 (Homo sapiens). Kind of assay: Agonist activity at CXCR3 (unknown origin) expressed in HEK293T cells assessed as inhibition of forskolin-mediated cAMP accumulation at 10 uM after 20 mins by BRET assay. Format: functional, cell-based.
The target is the same in assay [6]. Kind of assay: Agonist activity at PK1-tagged CXCR3 (unknown origin) expressed in HEK293T cells co-expressing beta-arrestin/beta-Gal enzyme chimera assessed as beta-arrestin recruitment at 10 uM after 4 hrs by chemiluminescence based beta-galactosidase reporter gene assay. Format: functional, cell-based. The essentials:
as §1

The target is the same in assay [7]. Kind of assay: Negative allosteric modulation of PK1-tagged CXCR3 (unknown origin) expressed in HEK293T cells co-expressing beta-arrestin/beta-Gal enzyme chimera assessed as inhibition of CXCL11-induced beta-arrestin recruitment at 10 uM after 4 hrs by chemiluminescence based beta-galactosidase reporter gene assay relative to control. It counts as functional, cell-based. Summed up:
as §1

Assay [8] has the same target. The assay can be described thus: Negative allosteric modulation of CXCR3 in human PBMC assessed as inhibition of CXCL11-induced migration at 150 uM preincubated for 1 hr followed by CXCL11 addition measured after 3 hrs by flow cytometry based transwell assay relative to control. Format: functional, cell-based. Summed up: (§3)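 Human PBMCs, CXCR3 expression confirmed by flow cytometry, pre-treated with compound (30 or 150 µM) then allowed to migrate toward CXCL11 in a transwell. Cells in the lower chamber counted by flow cytometry (60 s counts). Mean ± SD of four independent experiments; unpaired t test.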
On the technique in general: In flow cytometry, cells or beads pass a laser one at a time.

Assay [9] shares this target. The assay can be described thus: Negative allosteric modulation of CXCR3 (unknown origin) expressed in HEK293T cells assessed as inhibition of CXCL11-induced reduction in forskolin-mediated cAMP accumulation after 20 mins by BRET assay. It counts as functional, cell-based. Summed up: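 CXCR3 dose-response in BRET cAMP assay against CXCL11 at 50 nM, cRAMX3 as reference. Data fitted with a ternary complex allosteric model to give pKB and cooperativity α. Mean ± S.E.M., three experiments in triplicate.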

The target is the same in assay [10]. The assay can be described thus: Negative allosteric modulation of CXCR3 (unknown origin) expressed in HEK293T cells assessed as inhibition of CXCL11-induced reduction in forskolin-mediated cAMP accumulation at 10 uM after 20 mins by BRET assay relative to control. It counts as functional, cell-based. The essentials: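 CXCR3 antagonism in whole-cell BRET cAMP assay, compounds at 10 µM. NetBRET signal expressed as percent, scaled between CXCL11 50 nM (100%) and cRAMX3 10 µM (0%). Mean ± S.E.M. of three experiments in triplicate.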

The target is the same in assay [11]. Kind of assay: Negative allosteric modulation of CXCR3 in human PBMC assessed as inhibition of CXCL11-induced migration at 30 uM preincubated for 1 hr followed by CXCL11 addition measured after 3 hrs by flow cytometry based transwell assay relative to control. Format: functional, cell-based. The essentials:
as §3

For assay [12], the target named is T2, C-X-C chemokine receptor type 4. Kind of assay: Agonist activity at CXCR4 (unknown origin) expressed in HEK293T cells assessed as inhibition of forskolin-mediated cAMP accumulation at 10 uM after 20 mins by BRET assay. It counts as functional, cell-based. The essentials: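 Agonism screen in BRET-based cAMP assay, compounds at 10 µM applied without chemokine. For CXCR4, CXCL12 at 20 nM serves as positive control. Mean of three experiments, each in triplicate.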

The target is the same in assay [13]. The assay can be described thus: Positive allosteric modulation of CXCR4 (unknown origin) expressed in HEK293T cells assessed as increase in CXCL12-induced reduction in forskolin-mediated cAMP accumulation at 10 uM after 20 mins by BRET assay relative to control. It counts as functional, cell-based. On the set-up: scale not given: the % may be the effect or the level left.

The target is the same in assay [14]. The assay can be described thus: Agonist activity at CXCR4 (unknown origin) expressed in HEK293T cells assessed as inhibition of forskolin-mediated cAMP accumulation after 20 mins by BRET assay. Format: functional, cell-based. The essentials:
as §2

Assay [15] has the same target. The assay can be described thus: Negative allosteric modulation of CXCR4 (unknown origin) expressed in HEK293 cell membranes assessed as inhibition of CXCL12-induced [35S]GTPgammaS binding preincubated for 30 mins followed by [35S]GTPgammaS addition measured after 30 mins. It counts as functional.
Assay [16] has as its target T1, C-X-C chemokine receptor type 3 (Homo sapiens). The assay can be described thus: Negative allosteric modulation of CXCR3 (unknown origin) expressed in HEK293 cell membranes assessed as inhibition of CXCL11-induced [35S]GTPgammaS binding preincubated for 30 mins followed by [35S]GTPgammaS addition measured after 30 mins. Format: functional.

Each structure is given as a SMILES string. The source made the active and inactive calls. The rule behind the calls is not given here.

Experimental findings from ChEMBL document CHEMBL4152266, “Insight into structural requirements for selective and/or dual CXCR3 and CXCR4 allosteric modulators” (Eur J Med Chem, 2018) are described below.

Usually inhibition stands for the change of the read-out against control, counted positive when it falls. A word on the pKb: it is −log10 of the Kb, conventionally taken in molar units. A word on the EC50: it is the concentration at which the effect is half-maximal.

T2 sequence (P61073 whole entry): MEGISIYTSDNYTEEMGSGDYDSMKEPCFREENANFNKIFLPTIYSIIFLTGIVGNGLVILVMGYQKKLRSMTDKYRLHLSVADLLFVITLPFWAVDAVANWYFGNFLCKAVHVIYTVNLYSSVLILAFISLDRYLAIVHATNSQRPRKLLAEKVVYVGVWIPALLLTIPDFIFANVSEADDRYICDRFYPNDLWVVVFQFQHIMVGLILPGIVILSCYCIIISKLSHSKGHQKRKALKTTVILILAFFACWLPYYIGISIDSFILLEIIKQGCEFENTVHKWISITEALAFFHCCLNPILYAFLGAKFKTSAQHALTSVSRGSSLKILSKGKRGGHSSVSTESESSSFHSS

Regarding `O=C(NCCCN(CCc1ccccc1)c1ccccc1)c1ccc(-n2cccn2)nc1`, the result in assay [1] was inactive. In addition, the inhibition in assay [2] is more than 80%; in assay [3] it was more than 50%. Also, the pKb in assay [4] is 6.13.

`O=C(c1ccc(-n2cccn2)nc1)N1CCC(N(Cc2ccccc2)Cc2ccccc2)CC1`: in assay [5], the inhibition result was “inactive”. The outcome in assay [6] was inactive. Besides, the inhibition in assay [7] is not below 20%.

Consider `O=C(c1ccc(-n2cccn2)nc1)N1CCC(N(Cc2ccccc2)Cc2ccc(F)c(F)c2)CC1`, for which the inhibition result in [5] is “inactive”. For the same molecule, the result in [6] was inactive. For the same molecule, the inhibition in assay [7] is not below 20%.

For `O=C(c1ccc(-n2cccn2)nc1)N1CCN(Cc2ccc(Cl)cc2)CC1`, the inhibition was more than 20% in assay [8], more than 60% in [10] and more than 10% in assay [11]. For the same molecule, the negative logarithm of the Kb (pKb) in [9] came out at 6.35. For the same molecule, the inhibition entry in [7] was “inactive”.

`CCOc1ccc(-n2c(C(C)N(CC3CCN(C)CC3)C(=O)Cc3ccc(F)c(C(F)(F)F)c3)nc3ncccc3c2=O)cc1` (stereo not given): in [9], the negative logarithm of the Kb (pKb) was 7.33. In assay [10], the inhibition was 100%.

As for `O=C(NCCCNc1ccc(Cl)cc1)c1ccc(-n2cccn2)nc1`, in [12], the inhibition result is “Active”. The result in assay [1] was inactive. Besides, the pKb in assay [4] turned out to be 4.64.

For the molecule `CC1(C)CN2C(CS/C(=N\C3CCCCC3)NC3CCCCC3)=CSC2=N1`, the Activity in [13] worked out at 100%. For the same molecule, the pKb in assay [4] came out at 8.54.

Turning to `O=C(NC1CCN(Cc2ccc(F)c(F)c2)CC1)c1ccc(-n2cccn2)nc1`, the inhibition entry in [5] is “inactive”. Further, the values for the inhibition in assay [8], in [10] and in [11] were more than 20%, more than 50% and more than 10%, respectively. The outcome in assay [6] was inactive.

On to `CCOc1ccc(-n2c(C(C)N(Cc3cccnc3)C(=O)Cc3ccc(F)c(C(F)(F)F)c3)nc3ncccc3c2=O)cc1` (racemic), for which the inhibition in assay [7] stood at 100%.

Regarding `O=C(c1ccc(-n2cccn2)nc1)N1CCC(N(Cc2ccccc2)Cc2ccc(Cl)c(Cl)c2)CC1`, the inhibition result in [5] is “inactive”. The inhibition is more than 20% in assay [8], more than 50% in assay [10] and more than 10% in [11]. Besides, the outcome in assay [6] was inactive.

For the molecule `O=C(c1ccc(-n2cccn2)nc1)N1CCC(N(Cc2ccccc2)Cc2ccc(Cl)cc2)CC1`, the inhibition result in assay [5] is “inactive”. Further, the result in [6] was inactive. For the same molecule, in [7], the inhibition is not below 20%.

Regarding `COc1ccc(CN2CCN(C(=O)c3ccc(-n4cccn4)nc3)CC2)cc1`, the inhibition is more than 20% in assay [8]; more than 60% in assay [10]; more than 80% in assay [2]; more than 50% in assay [3]; more than 10% in [11]. For the same molecule, the values for the pKb in assay [9] and in assay [4] were 6.15 and 6.09, respectively. Also, in assay [1], the outcome was inactive.

Consider `O=C(c1ccc(-n2cccn2)nc1)N1CCC(NCc2ccccc2)CC1`, for which the inhibition result in assay [5] is “inactive”. Also, the EC50 in assay [14] was 5.89 µM. Also, the outcome in [13] was Active. The inhibition entry in assay [12] is “Active”. For the same molecule, the outcome in assay [6] and in assay [1] was inactive.

Consider `O=C(NCCCNc1ccccc1)c1ccc(-n2cccn2)nc1`, for which, in assay [14], the EC50 was 9.55 µM. The inhibition entry in [12] was “Active”. Also, in [1], the result was inactive.

As to `O=C(c1ccc(-n2cccn2)nc1)N1CCN(Cc2ccc(Cl)c(Cl)c2)CC1`, in assay [1], the outcome was inactive. Also, the inhibition in assay [2] was more than 80%; in assay [3], more than 50%. For the same molecule, the pKb in assay [4] is 6.5.

As for `CCN(CCCNC(=O)c1ccc(-n2cccn2)nc1)c1ccccc1`, the negative-log Kb (pKb) is 8.72 in [15] and 8.82 in assay [16]. Also, the inhibition entry in assay [10] and in assay [3] was “inactive” each time.

Turning to `COc1ccc(CN(Cc2ccccc2)C2CCN(C(=O)c3ccc(-n4cccn4)nc3)CC2)cc1`, the inhibition entry in assay [5] is “inactive”. Besides, the result in assay [6] and in assay [1] was inactive. Further, the inhibition in assay [7] was not below 20%; in assay [2] it was 100%; in assay [3], more than 50%. Moreover, the pKb in assay [4] was 5.83.

Take `O=C(NC1CCN(Cc2ccc(Cl)cc2)CC1)c1ccc(-n2cccn2)nc1`: the inhibition result in assay [5] is “inactive”. Moreover, the inhibition is 80% in [8], more than 50% in assay [10] and 80% in assay [11]. In addition, in assay [12], the inhibition entry is “Active”. Also, the result in assay [6] and in assay [1] was inactive. In [4], the pKb is 5.6.

As for `O=C(NCCCN(Cc1ccccc1)c1ccccc1)c1ccc(-n2cccn2)nc1`, the outcome in [1] was inactive. Moreover, the inhibition is more than 80% in assay [2] and more than 50% in assay [3]. The pKb in [4] amounted to 6.04.
